Measurements taken from ChEMBL document CHEMBL4689842, “EUbOPEN Chemogenomics Library wave 1” (2021).
“And” between values parts separate entries of the source, which are not always exact repeats. Equal entries are not always repeated.

Tested on: U2OS
Assay: Multiplex assay against U2OS
Type: toxicity, cell-based
Conditions: human
Method in brief: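 Live cells carried four stains from seeding: Hoechst33342, BioTracker Green Microtubule Cytoskeleton Dye, MitoTracker Red and Annexin V Alexa Fluor 680. They were imaged on a CQ1 microscope at 37°C and 5% CO2 after compound addition. Using CellPathfinder machine-learning gating, cells were split into Hoechst high-intensity objects or normal cells, normal cells into healthy, pyknosed or fragmented nuclei, and pyknosed cells into mitotic or apoptotic; tubulin, mitochondrial-mass and membrane-permeability phenotypes are per cents of healthy-nucleus cells.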

[1] = 12 h, 1 µM, compound concentration 1 uM, replicate 1
[2] = 12 h, 1 µM, compound concentration 1 uM, replicate 2
[3] = 12 h, 10 µM, compound concentration 10 uM, replicate 1
[4] = 12 h, 10 µM, compound concentration 10 uM, replicate 2
[5] = 24 h, 1 µM, compound concentration 1 uM, replicate 1
[6] = 24 h, 1 µM, compound concentration 1 uM, replicate 2
[7] = 24 h, 10 µM, compound concentration 10 uM, replicate 1
[8] = 24 h, 10 µM, compound concentration 10 uM, replicate 2
[9] = 48 h, 1 µM, compound concentration 1 uM, replicate 1
[10] = 48 h, 1 µM, compound concentration 1 uM, replicate 2
[11] = 48 h, 10 µM, compound concentration 10 uM, replicate 1
[12] = 48 h, 10 µM, compound concentration 10 uM, replicate 2

Structure (SMILES): CCC1=C[C@@H]2C[N@](C1)Cc1c([nH]c3ccccc13)[C@@](C(=O)OC)(c1cc3c(cc1OC)N(C)[C@H]1[C@@](O)(C(=O)OC)[C@H](OC(C)=O)[C@]4(CC)C=CCN5CC[C@]31[C@@H]54)C2.O=C(O)C(O)C(O)C(=O)O.O=C(O)C(O)C(O)C(=O)O [VINORELBINE TARTRATE]
- Population Apoptotic (%) [1]: 55% and 29%
- Population Fragmented Nuclei (%) [1]: 14% and 9%
- Population Healthy Nuclei (%) [1]: 59% and 76%
- Population Mitochondria Different-Phenotype (%) [1]: 34% and 22%
- Population Mitotic Cells (%) [1]: 44% and 70%
- Population Normal (%) [1]: 97% and 92%
- Population Pyknosed Nuclei (%) [1]: 25% and 14%
- Population Tubulin-Different-Phenotype (%) [1]: 26%
- Population Fragmented Nuclei (%) [2]: 22%
- Population Healthy Nuclei (%) [2]: 50% and 69%
- Population Hoechst High Intensity Objects (%) [2]: 16% and 20%
- Population Mitochondria Different-Phenotype (%) [2]: 30%
- Population Mitotic Cells (%) [2]: 36% and 80%
- Population Normal (%) [2]: 83% and 79%
- Population Pyknosed Nuclei (%) [2]: 27% and 16%
- Population Tubulin-Different-Phenotype (%) [2]: 45% and 34%
- Population Apoptotic (%) [3]: 53% and 34%
- Population Fragmented Nuclei (%) [3]: 14% and 8%
- Population Healthy Nuclei (%) [3]: 74% and 76%
- Population Hoechst High Intensity Objects (%) [3]: 6% and 8%
- Population Mitochondria Different-Phenotype (%) [3]: 35% and 24%
- Population Mitotic Cells (%) [3]: 46% and 65%
- Population Normal (%) [3]: 93% and 91%
- Population Pyknosed Nuclei (%) [3]: 11% and 14%
- Population Tubulin-Different-Phenotype (%) [3]: 20% and 18%
- Total Cell Count [3]: 168 and 185
- Population Fragmented Nuclei (%) [4]: 12% and 11%
- Population Healthy Nuclei (%) [4]: 58% and 67%
- Population Hoechst High Intensity Objects (%) [4]: 13% and 18%
- Population Membrane Permeable-Phenotype (%) [4]: 56% and 20%
- Population Mitochondria Different-Phenotype (%) [4]: 45% and 18%
- Population Mitotic Cells (%) [4]: 40% and 82%
- Population Normal (%) [4]: 86% and 81%
- Population Pyknosed Nuclei (%) [4]: 29% and 21%
- Population Tubulin-Different-Phenotype (%) [4]: 45%
- Total Cell Count [4]: 132 and 78
- Population Apoptotic (%) [5]: 35% and 65%
- Population Fragmented Nuclei (%) [5]: 20% and 14%
- Population Healthy Nuclei (%) [5]: 49% and 56%
- Population Hoechst High Intensity Objects (%) [5]: 1% and 3%
- Population Membrane Permeable-Phenotype (%) [5]: 21% and 52%
- Population Mitochondria Different-Phenotype (%) [5]: 26% and 37%
- Population Mitotic Cells (%) [5]: 64% and 34%
- Population Normal (%) [5]: 98% and 96%
- Population Pyknosed Nuclei (%) [5]: 30% and 28%
- Population Tubulin-Different-Phenotype (%) [5]: 41% and 34%
- Population Apoptotic (%) [6]: 61%
- Population Fragmented Nuclei (%) [6]: 30% and 22%
- Population Healthy Nuclei (%) [6]: 36% and 59%
- Population Hoechst High Intensity Objects (%) [6]: 11% and 15%
- Population Membrane Permeable-Phenotype (%) [6]: 60% and 22%
- Population Mitochondria Different-Phenotype (%) [6]: 40%
- Population Mitotic Cells (%) [6]: 38%
- Population Normal (%) [6]: 88% and 84%
- Population Pyknosed Nuclei (%) [6]: 33% and 18%
- Population Tubulin-Different-Phenotype (%) [6]: 62% and 31%
- Population Apoptotic (%) [7]: 63% and 43%
- Population Fragmented Nuclei (%) [7]: 18% and 14%
- Population Healthy Nuclei (%) [7]: 55%
- Population Hoechst High Intensity Objects (%) [7]: 7% and 4%
- Population Membrane Permeable-Phenotype (%) [7]: 55%
- Population Mitochondria Different-Phenotype (%) [7]: 29% and 33%
- Population Mitotic Cells (%) [7]: 36% and 56%
- Population Normal (%) [7]: 92% and 95%
- Population Pyknosed Nuclei (%) [7]: 25% and 30%
- Population Tubulin-Different-Phenotype (%) [7]: 29% and 34%
- Total Cell Count [7]: 176 and 207
- Population Apoptotic (%) [8]: 82% and 47%
- Population Fragmented Nuclei (%) [8]: 21% and 17%
- Population Healthy Nuclei (%) [8]: 43%
- Population Hoechst High Intensity Objects (%) [8]: 9% and 14%
- Population Mitochondria Different-Phenotype (%) [8]: 43% and 22%
- Population Normal (%) [8]: 90% and 85%
- Population Pyknosed Nuclei (%) [8]: 34% and 26%
- Population Tubulin-Different-Phenotype (%) [8]: 38% and 22%
- Total Cell Count [8]: 147 and 90

Structure (SMILES): Cc1c[nH]c2nccc(Oc3c(F)cc(Nc4cc(Cl)nc(N)n4)cc3F)c12 [BAY-549]
- Population Apoptotic (%) [1]: 47%
- Population Fragmented Nuclei (%) [1]: 15%
- Population Healthy Nuclei (%) [1]: 66%
- Population Hoechst High Intensity Objects (%) [1]: 6%
- Population Membrane Permeable-Phenotype (%) [1]: 15%
- Population Mitochondria Different-Phenotype (%) [1]: 12%
- Population Mitotic Cells (%) [1]: 52%
- Population Normal (%) [1]: 93%
- Population Pyknosed Nuclei (%) [1]: 18%
- Population Tubulin-Different-Phenotype (%) [1]: 21%
- Total Cell Count [1]: 200
- Population Apoptotic (%) [2]: 44%
- Population Fragmented Nuclei (%) [2]: 12%
- Population Healthy Nuclei (%) [2]: 73%
- Population Hoechst High Intensity Objects (%) [2]: 5%
- Population Membrane Permeable-Phenotype (%) [2]: 4%
- Population Mitochondria Different-Phenotype (%) [2]: 6%
- Population Mitotic Cells (%) [2]: 55%
- Population Normal (%) [2]: 94%
- Population Pyknosed Nuclei (%) [2]: 14%
- Population Tubulin-Different-Phenotype (%) [2]: 12%
- Total Cell Count [2]: 68
- Population Apoptotic (%) [3]: 48%
- Population Fragmented Nuclei (%) [3]: 20%
- Population Healthy Nuclei (%) [3]: 59%
- Population Hoechst High Intensity Objects (%) [3]: 9%
- Population Membrane Permeable-Phenotype (%) [3]: 12%
- Population Mitochondria Different-Phenotype (%) [3]: 19%
- Population Mitotic Cells (%) [3]: 52%
- Population Normal (%) [3]: 90%
- Population Pyknosed Nuclei (%) [3]: 20%
- Population Tubulin-Different-Phenotype (%) [3]: 16%
- Total Cell Count [3]: 136
- Population Apoptotic (%) [4]: 40%
- Population Fragmented Nuclei (%) [4]: 17%
- Population Healthy Nuclei (%) [4]: 65%
- Population Hoechst High Intensity Objects (%) [4]: 6%
- Population Membrane Permeable-Phenotype (%) [4]: 7%
- Population Mitochondria Different-Phenotype (%) [4]: 10%
- Population Mitotic Cells (%) [4]: 60%
- Population Normal (%) [4]: 93%
- Population Pyknosed Nuclei (%) [4]: 17%
- Population Tubulin-Different-Phenotype (%) [4]: 10%
- Total Cell Count [4]: 62
- Population Apoptotic (%) [5]: 37%
- Population Fragmented Nuclei (%) [5]: 13%
- Population Healthy Nuclei (%) [5]: 70%
- Population Hoechst High Intensity Objects (%) [5]: 3%
- Population Membrane Permeable-Phenotype (%) [5]: 9%
- Population Mitochondria Different-Phenotype (%) [5]: 10%
- Population Mitotic Cells (%) [5]: 62%
- Population Normal (%) [5]: 96%
- Population Pyknosed Nuclei (%) [5]: 16%
- Population Tubulin-Different-Phenotype (%) [5]: 18%
- Total Cell Count [5]: 226
- Population Apoptotic (%) [6]: 46%
- Population Fragmented Nuclei (%) [6]: 8%
- Population Healthy Nuclei (%) [6]: 71%
- Population Membrane Permeable-Phenotype (%) [6]: 5%
- Population Mitochondria Different-Phenotype (%) [6]: 7%
- Population Mitotic Cells (%) [6]: 53%
- Population Pyknosed Nuclei (%) [6]: 20%
- Total Cell Count [6]: 77
- Population Apoptotic (%) [7]: 59%
- Population Fragmented Nuclei (%) [7]: 25%
- Population Healthy Nuclei (%) [7]: 53%
- Population Hoechst High Intensity Objects (%) [7]: 8%
- Population Membrane Permeable-Phenotype (%) [7]: 12%
- Population Mitochondria Different-Phenotype (%) [7]: 19%
- Population Mitotic Cells (%) [7]: 40%
- Population Normal (%) [7]: 91%
- Population Pyknosed Nuclei (%) [7]: 21%
- Population Tubulin-Different-Phenotype (%) [7]: 16%
- Total Cell Count [7]: 135
- Population Apoptotic (%) [8]: 71%
- Population Fragmented Nuclei (%) [8]: 12%
- Population Healthy Nuclei (%) [8]: 62%
- Population Hoechst High Intensity Objects (%) [8]: 5%
- Population Membrane Permeable-Phenotype (%) [8]: 11%
- Population Mitochondria Different-Phenotype (%) [8]: 20%
- Population Mitotic Cells (%) [8]: 28%
- Population Normal (%) [8]: 94%
- Population Pyknosed Nuclei (%) [8]: 25%
- Population Tubulin-Different-Phenotype (%) [8]: 20%
- Total Cell Count [8]: 59
- Population Apoptotic (%) [9]: 60%
- Population Healthy Nuclei (%) [9]: 64%
- Population Hoechst High Intensity Objects (%) [9]: 2%
- Population Membrane Permeable-Phenotype (%) [9]: 8%
- Population Mitochondria Different-Phenotype (%) [9]: 13%
- Population Mitotic Cells (%) [9]: 39%
- Population Normal (%) [9]: 97%
- Population Pyknosed Nuclei (%) [9]: 19%
- Population Tubulin-Different-Phenotype (%) [9]: 20%
- Total Cell Count [9]: 302
- Population Apoptotic (%) [10]: 66%
- Population Fragmented Nuclei (%) [10]: 15%
- Population Healthy Nuclei (%) [10]: 73%
- Population Hoechst High Intensity Objects (%) [10]: 0%
- Population Membrane Permeable-Phenotype (%) [10]: 11%
- Population Mitochondria Different-Phenotype (%) [10]: 20%
- Population Mitotic Cells (%) [10]: 33%
- Population Normal (%) [10]: 99%
- Population Pyknosed Nuclei (%) [10]: 11%
- Population Tubulin-Different-Phenotype (%) [10]: 28%
- Total Cell Count [10]: 106
- Population Apoptotic (%) [11]: 60%
- Population Fragmented Nuclei (%) [11]: 34%
- Population Healthy Nuclei (%) [11]: 41%
- Population Hoechst High Intensity Objects (%) [11]: 5%
- Population Membrane Permeable-Phenotype (%) [11]: 17%
- Population Mitochondria Different-Phenotype (%) [11]: 46%
- Population Mitotic Cells (%) [11]: 40%
- Population Normal (%) [11]: 94%
- Population Pyknosed Nuclei (%) [11]: 24%
- Population Tubulin-Different-Phenotype (%) [11]: 19%
- Total Cell Count [11]: 132
- Population Apoptotic (%) [12]: 76%
- Population Fragmented Nuclei (%) [12]: 12%
- Population Healthy Nuclei (%) [12]: 63%
- Population Hoechst High Intensity Objects (%) [12]: 8%
- Population Membrane Permeable-Phenotype (%) [12]: 25%
- Population Mitochondria Different-Phenotype (%) [12]: 51%
- Population Mitotic Cells (%) [12]: 23%
- Population Normal (%) [12]: 91%
- Population Pyknosed Nuclei (%) [12]: 23%
- Population Tubulin-Different-Phenotype (%) [12]: 28%
- Total Cell Count [12]: 60
